Twelve compounds from ChEMBL document CHEMBL1129280, “3-Benzisothiazolylpiperazine derivatives as potential atypical antipsychotic agents” (J Med Chem, 1996) can be followed below.

Test [1] deals with Rattus norvegicus. Put plainly: Dose (administered orally) inhibiting amphetamine-induced locomotor behavior in rats. Particulars: po. The class given is functional.
The test system of test [2] is Rattus norvegicus. Put plainly: Dose (administered orally) inhibiting apomorphine-induced stereotypy in rats. Conditions: po. In kind it is functional. The method, boiled down: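 Rats dosed orally with vehicle or compound and observed in clear cages; apomorphine HCl 0.75 mg/kg sc given 3 h later. Stereotypy rated blind on a 0–4 scale starting 10 min after apomorphine, every 10 min, five ratings in all.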

Test [3] concerns Rattus norvegicus. The test can be described thus: Dose inducing catalepsy in rats after oral administration. In kind it is functional. The method, boiled down:
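Oral dose of compound or vehicle; rats tested 120 and 180 min later with forepaws on a horizontal bar (9 mm diameter, 10 cm high). Latency to climb down recorded, 90 s maximum, score averaged over two trials; 20 s mean immobility was the catalepsy criterion. ED20s dose extrapolated by linear regression.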

The subject of test [4] is Rattus norvegicus. The test can be described thus: Dose inhibiting conditioned avoidance response in rats after oral administration. In kind it is functional. The method, boiled down:
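Each test day, 30 predrug avoidance trials in the morning; in the afternoon, oral compound or vehicle, then 30 more trials starting 120 min later. Predrug and postdrug avoidances compared by repeated-measures ANOVA with Newman-Keuls test; ID50 from linear regression of dose-response data.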

In test [5] the test system is Rattus norvegicus. Put plainly: Dose (administered orally) inhibiting spontaneous locomotor behavior in rats. In kind it is functional. Conditions: po. The method, boiled down: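 At the start of the 12 h dark cycle, rats were dosed orally with vehicle or compound and placed at once in unfamiliar activity chambers. Horizontal locomotion recorded over 4 h.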
The target of test [6] is T1, Adrenergic receptor alpha-1 (Rattus norvegicus, UniProt P15823+P23944+P43140).
T1 sequence (P15823 whole entry): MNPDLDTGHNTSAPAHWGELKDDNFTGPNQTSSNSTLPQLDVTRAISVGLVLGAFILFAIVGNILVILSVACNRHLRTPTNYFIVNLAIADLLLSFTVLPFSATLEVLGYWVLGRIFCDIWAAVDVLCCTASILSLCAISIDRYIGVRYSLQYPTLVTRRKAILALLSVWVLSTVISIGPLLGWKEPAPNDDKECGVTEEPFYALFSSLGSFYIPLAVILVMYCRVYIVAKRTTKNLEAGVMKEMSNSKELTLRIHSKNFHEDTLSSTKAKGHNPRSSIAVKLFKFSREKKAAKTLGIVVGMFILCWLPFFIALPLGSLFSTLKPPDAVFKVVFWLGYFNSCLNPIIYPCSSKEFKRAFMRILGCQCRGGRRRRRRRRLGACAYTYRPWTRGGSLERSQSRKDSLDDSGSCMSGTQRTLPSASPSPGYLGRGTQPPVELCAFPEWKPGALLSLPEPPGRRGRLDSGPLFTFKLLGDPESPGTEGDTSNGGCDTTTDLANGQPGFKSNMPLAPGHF
T1 sequence (P23944 whole entry): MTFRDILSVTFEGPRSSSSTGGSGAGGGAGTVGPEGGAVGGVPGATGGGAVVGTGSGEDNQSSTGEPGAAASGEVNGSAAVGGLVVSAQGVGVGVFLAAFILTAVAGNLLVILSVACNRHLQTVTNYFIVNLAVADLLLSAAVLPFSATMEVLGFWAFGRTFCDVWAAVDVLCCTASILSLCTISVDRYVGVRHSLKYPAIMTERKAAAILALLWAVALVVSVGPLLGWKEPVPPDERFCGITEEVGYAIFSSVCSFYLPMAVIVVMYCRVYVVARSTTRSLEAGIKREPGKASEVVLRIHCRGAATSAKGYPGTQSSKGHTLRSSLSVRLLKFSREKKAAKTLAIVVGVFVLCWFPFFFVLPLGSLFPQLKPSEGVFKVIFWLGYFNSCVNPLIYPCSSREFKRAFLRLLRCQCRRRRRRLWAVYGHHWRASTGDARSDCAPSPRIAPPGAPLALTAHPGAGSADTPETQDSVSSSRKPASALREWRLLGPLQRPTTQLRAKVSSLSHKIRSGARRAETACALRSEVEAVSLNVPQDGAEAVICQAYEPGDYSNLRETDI
T1 sequence (P43140 whole entry): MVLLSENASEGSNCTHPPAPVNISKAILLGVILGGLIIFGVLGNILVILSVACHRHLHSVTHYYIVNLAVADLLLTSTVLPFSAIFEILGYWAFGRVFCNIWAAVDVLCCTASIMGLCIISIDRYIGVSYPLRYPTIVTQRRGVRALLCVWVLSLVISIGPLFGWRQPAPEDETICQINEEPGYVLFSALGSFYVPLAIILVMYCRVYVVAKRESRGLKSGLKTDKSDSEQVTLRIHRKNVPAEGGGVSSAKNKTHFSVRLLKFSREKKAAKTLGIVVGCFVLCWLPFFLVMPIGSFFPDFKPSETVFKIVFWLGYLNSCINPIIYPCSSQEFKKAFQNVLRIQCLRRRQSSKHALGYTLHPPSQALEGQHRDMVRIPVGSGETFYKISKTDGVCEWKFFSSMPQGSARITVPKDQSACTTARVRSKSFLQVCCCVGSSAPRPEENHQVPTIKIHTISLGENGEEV
Put plainly: Displacement of [3H]prazosin from rat brain Alpha-1 adrenergic receptor. (In general: Displacement assays read how much labelled ligand stays bound in the presence of the test substance.)

For test [7], the target named is T1, Adrenergic receptor alpha-1. The test can be described thus: Displacement of [3H]prazosin from Alpha-1 adrenergic receptor in rat brain. The class given is tissue-based.

As to `CN1CCN(C2=Nc3cc(Cl)ccc3Nc3ccccc32)CC1` [CLOZAPINE], the 50% effective dose (ED50) (commonly the midpoint of the dose-response relation) with Rattus norvegicus [1] is 12.8 mg/kg; with Rattus norvegicus [2], more than 32 mg/kg; in the test with Rattus norvegicus [3], more than 32 mg/kg; in the test with Rattus norvegicus [4], more than 17.8 mg/kg; in the test with Rattus norvegicus [5] it was 8.18 mg/kg.

With `O=C(CCCN1CCC(O)(c2ccc(Cl)cc2)CC1)c1ccc(F)cc1` [HALOPERIDOL], the 50% effective dose (ED50) in the test on Rattus norvegicus [1] came to 0.14 mg/kg; with Rattus norvegicus [2] it was 0.25 mg/kg; in the test with Rattus norvegicus [3], 0.79 mg/kg; in the test on Rattus norvegicus [4], 0.93 mg/kg; in the test with Rattus norvegicus [5], 0.68 mg/kg.

Consider `O=C1CC2(CCCC2)CC(=O)N1CCCCN1CCN(c2nsc3ccccc23)CC1` [TIOSPIRONE], for which the ED50 was 4.8 mg/kg in the test with Rattus norvegicus [1]; 18.8 mg/kg in the test with Rattus norvegicus [2]; 20.1 mg/kg in the test with Rattus norvegicus [3]; 11.7 mg/kg in the test with Rattus norvegicus [4]; 15.5 mg/kg in the test on Rattus norvegicus [5]. In addition, the “Log Ki” value in test [6] is on record as -8.83. For the same compound, the Ki (in general, a dissociation constant, usually derived from enzyme kinetics or from competition with a known ligand) in test [7] is listed as 1.5 nM.

As to `O=C1Cc2cc(CCN3CCN(c4nsc5ccccc45)CC3)c(Cl)cc2N1` [ZIPRASIDONE], the ED50 came to 1.5 mg/kg in the test on Rattus norvegicus [1]; 2.4 mg/kg in the test with Rattus norvegicus [2]; 12.1 mg/kg in the test with Rattus norvegicus [3]; 2.6 mg/kg in the test on Rattus norvegicus [4]; 8.9 mg/kg in the test with Rattus norvegicus [5]. The “Log Ki” value in test [6] is reported as -7.98. This compound also gave a Ki in test [7] of 11 nM.

In the case of `Oc1nc2ccc(CCN3CCN(c4nsc5ccccc45)CC3)cc2o1`, the ED50 in the test on Rattus norvegicus [1] was 4.2 mg/kg; with Rattus norvegicus [2], 21.6 mg/kg; in the test on Rattus norvegicus [3] it was more than 32 mg/kg; in the test with Rattus norvegicus [4], 17.8 mg/kg; with Rattus norvegicus [5] it was 9.8 mg/kg. Moreover, the “Log Ki” value in test [6] is reported as -8.38. For the same compound, the Ki in test [7] turned out to be 4.2 nM.

With `Oc1nc2ccc(CCN3CCN(c4nsc5ccccc45)CC3)cc2s1`, the ED50 with Rattus norvegicus [1] is 2.7 mg/kg; in the test on Rattus norvegicus [2], 23.8 mg/kg; in the test with Rattus norvegicus [3], more than 56 mg/kg; with Rattus norvegicus [4], 12.3 mg/kg; in the test on Rattus norvegicus [5], 2.7 mg/kg. In test [6], the “Log Ki” value is given as -8.63. For the same compound, in test [7], the Ki is listed as 2.3 nM.

As for `O=C1Cc2cc(CCN3CCN(c4nsc5ccccc45)CC3)c(F)cc2N1`, the ED50 stood at 1 mg/kg in the test on Rattus norvegicus [1]; 9.1 mg/kg in the test on Rattus norvegicus [2]; 17.8 mg/kg in the test with Rattus norvegicus [3]; 9 mg/kg with Rattus norvegicus [4]; 3.1 mg/kg in the test with Rattus norvegicus [5]. In test [6], the “Log Ki” value is -8.19. This compound came in with a Ki in test [7] of 6.5 nM.

In the case of `CCN1C(=O)Cc2cc(CCN3CCN(c4nsc5ccccc45)CC3)ccc21`, the 50% effective dose (ED50) came to 1.1 mg/kg with Rattus norvegicus [1]; 4.7 mg/kg in the test with Rattus norvegicus [2]; 10 mg/kg in the test on Rattus norvegicus [3]; 1.8 mg/kg in the test on Rattus norvegicus [4]; 2.1 mg/kg in the test with Rattus norvegicus [5]. Besides, the “Log Ki” value in test [6] was -8.35. In test [7], this compound had a Ki of 4.5 nM.

In the case of `Cc1nc2n(c(=O)c1CCN1CCC(c3noc4cc(F)ccc34)CC1)CCCC2` [RISPERIDONE], the ED50 in the test on Rattus norvegicus [1] turned out to be 0.44 mg/kg; in the test on Rattus norvegicus [2], 1.8 mg/kg; in the test with Rattus norvegicus [3] it was 5.7 mg/kg; with Rattus norvegicus [4] it was 1.6 mg/kg; in the test with Rattus norvegicus [5] it was 1.2 mg/kg.

As for `CC1(C)C(=O)Nc2ccc(CCN3CCN(c4nsc5ccccc45)CC3)cc21`, the ED50 in the test with Rattus norvegicus [1] was 2.3 mg/kg; in the test with Rattus norvegicus [2] it was 10 mg/kg; with Rattus norvegicus [3], 17.8 mg/kg; in the test on Rattus norvegicus [4], 2.6 mg/kg; in the test on Rattus norvegicus [5] it was 10.7 mg/kg. Further, the “Log Ki” value in test [6] is reported as -8.68. The compound also came in with a Ki in test [7] of 2.1 nM.

`O=C1Nc2ccc(CCN3CCN(c4nsc5ccccc45)CC3)cc2C12CCCC2`: the ED50 stood at 5.8 mg/kg with Rattus norvegicus [1], 9 mg/kg with Rattus norvegicus [2] and 32 mg/kg in the test on Rattus norvegicus [3]. Besides, the “Log Ki” value in test [6] was -8.29. For the same compound, the Ki in test [7] is recorded as 5.1 nM.

As to `O=C1Cc2cc(CCN3CCN(c4nsc5ccccc45)CC3)ccc2N1`, the ED50 amounted to 1.4 mg/kg in the test on Rattus norvegicus [1]; 8.4 mg/kg with Rattus norvegicus [2]; 18.8 mg/kg in the test on Rattus norvegicus [3]; 6.7 mg/kg in the test with Rattus norvegicus [4]; 8.5 mg/kg with Rattus norvegicus [5]. In addition, the “Log Ki” value in test [6] was -8.52. This compound came in with a Ki in test [7] of 3 nM.
